Screens deposited in PubChem BioAssay by Johns Hopkins Ion Channel Center.
RGS4 act: RGS4 potentiators or activators, primary screen, cell-based, HEK293 M3R inducible RGS4, calcium flux | carbachol calcium flux Fluo4; active compounds read low | 310,000 compounds, 0.92% hits | B-score at 10 µM | AID 463111, 2010;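 active means B-score of the integrated calcium signal more than 4 SD below the library mean, with starting fluorescence not abnormally high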;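 further: negative B-score means reduced calcium response which marks RGS4 activation or potentiation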
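Reagent: ECmax carbachol challenge; Test system: M3R-expressing HEK293 line, RGS4 induced by doxycycline; Schedule: overnight RGS4 induction, 30 min dye load 37 °C, 20 min compound RT; Detection: calcium dye Fluo4 fluorescence; Read-out: Agonist-evoked peak-minus-minimum fluorescence over baseline, integrated ratio, B score.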
MrgX1 ag: agonists of human MrgX1 receptor, primary screen, HEK293 cells, Fluo-4 calcium flux; Mas-related G-protein coupled receptor member X1 (Homo sapiens), Q96LB2; Fluo-4 calcium fluorescence, agonist mode; active compounds read high; B-score at 10 µM; 310,000 compounds, 0.44% hits;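 active means calcium response B-score plate-corrected fluorescence ratio at least 3 library SD, with starting fluorescence B-score inside 5 SD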
Target sequence (Q96LB2 whole entry, looked up): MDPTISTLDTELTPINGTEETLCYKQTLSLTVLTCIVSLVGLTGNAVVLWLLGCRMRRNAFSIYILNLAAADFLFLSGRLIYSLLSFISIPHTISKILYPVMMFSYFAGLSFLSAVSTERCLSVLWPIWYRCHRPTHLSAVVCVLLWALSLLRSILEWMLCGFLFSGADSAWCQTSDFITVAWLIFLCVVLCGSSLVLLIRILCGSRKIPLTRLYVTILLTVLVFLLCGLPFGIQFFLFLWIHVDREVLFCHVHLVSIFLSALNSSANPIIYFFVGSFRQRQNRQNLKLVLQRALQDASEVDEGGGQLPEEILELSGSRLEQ
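Assay system: stable human MrgX1 HEK293 cell line. Quantity: 15,000 cells per well. Schedule: cells plated overnight, dye loaded 0.5 h 37 °C, 0.5 h room temperature. Detection: Fluo-4 NW calcium-flux fluorescence, kinetic read. Read-out basis: peak-minus-minimum fluorescence over baseline, converted to B scores. Control set: positive and negative control wells on each plate.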
RGS4 inh: RGS4 inhibitors, primary screen, cell-based, HEK293 M3R inducible RGS4, calcium flux. Regulator of G-protein signaling 4 (Homo sapiens), P49798. Fluo-4 calcium flux; active compounds read high; triggered by carbachol at its EC20. B-score at 10 µM. 310,000 compounds, 0.45% hits. AID 463165, 2010;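 active means B-score, a plate-corrected calcium signal, over three deviations above library mean, with baseline fluorescence within five deviations of library mean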;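 further: RGS4 expression induced by doxycycline in cells with stable M3 receptor; B-score is computed from the integrated fluorescence ratio over baseline after carbachol; higher B-score means a larger calcium signal and so more RGS4 inhibition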
Target sequence (P49798 whole entry, looked up): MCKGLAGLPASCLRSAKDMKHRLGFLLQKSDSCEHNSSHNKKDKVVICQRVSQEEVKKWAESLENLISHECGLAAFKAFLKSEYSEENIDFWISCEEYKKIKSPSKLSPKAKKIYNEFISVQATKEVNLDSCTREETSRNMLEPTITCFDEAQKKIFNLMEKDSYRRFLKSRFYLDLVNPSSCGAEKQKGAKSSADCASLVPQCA
MrgX1 allo act: positive allosteric modulators of MrgX1, primary screen, HEK293 cells, Fluo-4 calcium flux. Mas-related G-protein coupled receptor member X1 (Homo sapiens), Q96LB2. FDSS; active compounds read high. B-score at 10 µM. 310,000 compounds, 0.63% hits. AID 588675, 2011;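 active means plate-corrected calcium response at least 3 library SD above typical, normal starting fluorescence, not activating the receptor alone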;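 further: compound read alongside a low EC10 to EC30 dose of BAM8-22 agonist; peak minus trough fluorescence over baseline measured at the second addition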
MrgX1 antagonist: antagonists of human MrgX1 receptor, primary screen, HEK293 cells, Fluo-4 calcium flux | Mas-related G-protein coupled receptor member X1 (Homo sapiens), Q96LB2 | BAM8-22 antagonism; active compounds read low | B-score at 10 µM | 310,000 compounds, 1.3% hits;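 active means calcium-response B-score plate-corrected more than 3 library SD below zero, starting fluorescence within 5 deviations, no agonist response on first addition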;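 further: peak minus trough fluorescence over baseline after final BAM8-22 challenge near maximal dose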
Hits are given with their value; n = inactive; x = no result given. Compounds with a hit are over-represented: about 3.5% of the library has one in this group of screens.

SMILES	RGS4 act	MrgX1 ag	RGS4 inh	MrgX1 allo act	MrgX1 antagonist
Cc1cc(C2=NNC(=NCCc3ccccc3)SC2)c(C)n1CC1CCCO1 (stereo not given)	n	45.1	n	n	n
CNC[C@H](Cc1ccccc1)NC[C@@H](Cc1cccc2ccccc12)NCCc1ccc(C)cc1	-8.2	n	n	n	n
Oc1ccccc1-c1nc(NCC2CCCO2)c2ccccc2n1 (stereo not given)	-8.45	n	n	n	n
CCN1CCN(c2ncc(C(=O)Nc3cc(Cl)c(OC)cc3OC)c3ccccc23)CC1	-7.26	x	n	x	x
CN(c1ccccc1)S(=O)(=O)c1cccc(NC(=O)COC(=O)C2CCCCC2)c1	n	n	n	n	n
Cc1ccc(C2=CC(c3ccc(C)cc3)n3ncnc3N2)cc1 (stereo not given)	n	n	n	n	n
COc1cc2nc(Nc3cccc(F)c3)nc(N)c2cc1OC	-7	n	n	n	n
CCCCOc1ccc(-c2cc(C(F)(F)F)c(C#N)c(SCC(=O)O)n2)cc1	n	n	n	n	n
Cc1oc2c(cc(NS(=O)(=O)c3ccc(C(C)C)cc3)c3ccccc32)c1C(=O)O	-8.6	n	n	n	n
Cc1nn(-c2cccc(Cl)c2)c2nc(-c3ccco3)cc(C(=O)O)c12	n	n	n	n	n
Cc1cccc(OCC(=O)Nc2cccc(-c3nnc(-c4ccccc4)o3)c2)c1C	n	n	n	n	n
COc1ccc(C(C)=O)cc1CN1C(=O)NC(c2ccccc2)(c2ccccc2)C1=O	n	n	n	n	n
CCc1cc(=O)oc2cc(OC(=O)CN3C(=O)NC4(CCCC4)C3=O)ccc12	n	n	n	n	-6.9
Cc1ccc(-c2csc3ncnc(NCCC(=O)O)c23)cc1	n	n	n	n	n
COc1ccc(OC)c(-c2csc(N(Cc3ccco3)C(=O)c3cccs3)n2)c1	n	n	n	n	n
CCOc1cc(/C=C(/C#N)C(=O)Nc2ccc(O)cc2)cc(Br)c1O	n	62	n	n	n
CCCCNc1c(N)n(CCC)c(=O)[nH]c1=O	n	n	n	n	n
Cc1ccccc1NS(=O)(=O)c1ccc(C(=O)NN2CCCCC2)cc1	n	n	n	n	n
CCCCOc1ccc(Br)cc1/C(C)=N/NC1=NCCN1	-8.11	n	n	n	n
O=C(Nc1ccon1)c1csc2c1CCCC2	n	n	n	n	n
O=C(Nc1ccccc1N1CCOCC1)c1ccccc1NS(=O)(=O)c1ccc(F)c(F)c1	n	n	n	n	n
CCc1noc(C)c1C(=O)N1CCC(CCC(=O)Nc2cccc(C)c2)CC1	n	n	n	n	n
CCOC(=O)C1=C(COC(=O)/C=C/c2cccc([N+](=O)[O-])c2)NC(=O)NC1C (stereo not given)	n	n	n	n	n
CN(C)CCNC(C(=O)Nc1cccc(C(F)(F)F)c1)c1ccccc1 (stereo not given)	-7.1	n	n	n	n
Cc1[nH]n(-c2ccccc2)c(=O)c1/C=N/c1nn[nH]n1	n	n	n	n	n
SMILES	RGS4 act	MrgX1 ag	RGS4 inh	MrgX1 allo act	MrgX1 antagonist
CCN(CC(=O)Nc1ccccc1C(F)(F)F)C(=O)C1CSC2(C)CCC(=O)N12 (stereo not given)	n	n	n	n	n
O=C(N1CCOCC1)N1CCN(C(c2ccccc2)c2ccccc2)CC1	n	n	n	n	n
CC(C)CN(CC(C)C)C(=O)C12CCC(C)(C(=O)O1)C2(C)C (stereo not given)	n	n	n	n	n
CC(C)(C)c1ccc(C(=O)NC(=S)NNC(=O)c2cccs2)cc1	n	47	n	n	n
COc1ccc(C[C@H]2CN3C(=NC[C@@H]3Cc3ccccc3)N2CCNC(=O)c2ccc(C)c(Br)c2)cc1	n	n	n	n	n
CCCCOc1ccc(C(O)C(CN2CCOCC2)c2ccccc2)cc1 (stereo not given)	n	n	n	n	n
COc1ccc(CN2CC[C@@H](N3CCOCC3)[C@H](O)C2)cc1F	n	n	n	n	n
COc1ccc(N2CCN(Cc3cc4c(cc3Br)OCCO4)CC2)cc1	-7	n	n	n	n
OCc1ccnc2oc3ccccc3c12	n	n	n	n	n
CN(C)S(=O)(=O)c1ccc(NC(=O)CN2C(=O)NC3(CCCC3)C2=O)cc1	n	n	n	n	n
COCCn1c(SCC(=O)N(C(C)C)C(C)C)nnc1-c1cc2ccccc2cc1O	n	n	n	6.6	n
COc1cccc(C(=O)Oc2cc(C)[nH]c(=O)c2[N+](=O)[O-])c1OC	n	n	n	n	-4.8
O=C(Nc1nc(-c2cc(F)ccc2F)cs1)C1=COCCO1	n	n	n	n	-5.1
C#CCOCCOCCOCCNc1nc(N2CCN(C(=O)CCCCCCCCCCNC(=O)[C@@H](CCC(=O)O)n3cc(CCCCCN)nn3)CC2)nc(N2CCN(C(=O)CCCCCCCCCCNC(=O)[C@H](CCCCN)n3cc(C[C@@H](C)CC)nn3)CC2)n1	x	69.5	x	n	n
CCOC(=O)C1=C(Cc2ccc(C)cc2)C(=O)c2ccccc2C1=O	n	86	n	n	n
N=C1S/C(=C\c2ccco2)C(=O)N1c1nccs1	n	48	n	n	n
CN(C)CCCNC(=S)Nc1ccc(-c2ccccc2)cc1	n	n	n	n	n
O=C(NN1C(=O)C2C(c3ccccc3)C=CC(c3ccccc3)C2C1=O)c1cccc(Br)c1 (stereo not given)	-10	n	n	n	n
Fc1ccccc1CNc1nc(-c2cccnc2)nc2ccccc12	-9.1	38	n	n	n
N#C/C(=C\c1cccs1)C(=O)Nc1ccccn1	n	n	n	n	-4.93
CCOC(=O)C1=NN(c2ccc(Cl)cc2)C(c2ccccc2)CC1=O (stereo not given)	n	n	n	n	-7.8
CC12CCC(C/C1=N/OC(=O)c1cccc([N+](=O)[O-])c1)C2(C)C (stereo not given)	n	n	n	9.8	n
COc1ccc(NC(=O)C2CC(c3ccccc3O)=NO2)cc1OC (stereo not given)	n	n	n	n	n
COc1ccc(-c2nc(-c3ccccc3)c(-c3cccs3)[nH]2)cc1OC	n	n	n	n	n
Cc1noc(C)c1S(=O)(=O)N(CC(=O)NC1CCCC1)c1ccc(C(C)C)cc1	n	n	n	n	n
Cc1nn(C)cc1CN(C)C(=O)c1cc(-c2ccccc2)nc2ccc(Br)cc12	n	n	n	n	n
CCC(=O)OCC(=O)c1cc(C)n(-c2ccc(Br)cc2)c1C	n	n	n	n	n
